Test results as given in ChEMBL document CHEMBL1123716, “Synthesis and tumor uptake of 5-halo-1-(2'-fluoro-2'-deoxy-beta-D-ribofuranosyl)[2-14C]uracils” (J Med Chem, 1987).
Values belong to the compound of their own block, whether it stands above or below them.

How the values were obtained:
Mus musculus [1] = test: Tissue distribution in BDF1 female mice bearing an implanted lewis lung tumor after intravenous injection in stomach at 0.5 h.; type: ADME, organism-based; settings: in vivo
Method in brief: (§1)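 Female BDF₁ mice (18–20 g) carrying transplanted Lewis lung tumor received 23–193 kBq of the [2-¹⁴C]-labeled nucleoside in normal saline via tail vein. The compound was stored as a dry film and reconstituted just before use. Animals were killed at set times, and tissue ¹⁴C was measured by combustion and liquid scintillation. Values are mean ± SD % injected dose per gram of wet tissue, n = 6.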

Mus musculus [2] = test: Tissue distribution in BDF1 female mice bearing an implanted lewis lung tumor after intravenous injection in tumor at 1 h.; type: ADME, organism-based; settings: in vivo
Method in brief: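 Female BDF1 mice (18–20 g) carrying a transplanted Lewis lung tumor were given 23–193 kBq of the [2-14C]-labelled nucleoside in normal saline by tail vein. Animals were killed at set times. Tissue 14C was counted by liquid scintillation, after combustion or directly. Values are percent of injected dose per gram wet tissue, as mean ± standard deviation of six animals.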

Mus musculus [3] = test: Tissue distribution in BDF1 female mice bearing an implanted lewis lung tumor after intravenous injection in skin at 2 h; type: ADME, organism-based, Skin of body; settings: in vivo; method in brief: as §1
Mus musculus [4] = test: Radioactive constituent of other in urine at 8 hr time interval after intravenous injection into BDF1 female mice bearing lewis lung tumor; type: ADME, organism-based; settings: in vivo
Method in brief: (§2)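 Radiolabeled nucleoside given in normal saline by tail vein, 23–193 kBq per mouse, to female BDF1 mice (18–20 g) carrying transplanted Lewis lung tumor. Urine was collected when the animals were killed. Components were identified by reverse-phase HPLC with UV at 256 nm on urine spiked with reference compounds, matched to liquid scintillation counts of the eluate. Each is reported as a percent of total urine radioactivity.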

Mus musculus [5] = test: Tissue distribution in BDF1 female mice bearing an implanted lewis lung tumor after intravenous injection in kidney at 0.25 h.; type: ADME, organism-based; settings: in vivo
Method in brief: (§3)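 Female BDF1 mice (18–20 g) with implanted Lewis lung tumor received the 2-14C compound by tail vein, 23–193 kBq in normal saline, reconstituted from a dry film just before use. Animals were killed at set times and tissues taken for 14C counting by combustion and liquid scintillation. Values are percent injected dose per gram wet tissue, mean ± standard deviation, six animals.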

Mus musculus [6] = test: Tissue distribution in BDF1 female mice bearing an implanted lewis lung tumor after intravenous injection in bone at 0.25 h.; type: ADME, organism-based; settings: in vivo; method in brief: as §3
Mus musculus [7] = test: Radioactive constituent of uracil in urine at 4 hr time interval after intravenous injection into BDF1 female mice bearing lewis lung tumor; type: ADME, organism-based; settings: in vivo; method in brief: as §2
Mus musculus [8] = test: Radioactive constituent in urine at 0.5 hr time interval after intravenous injection into BDF1 female mice bearing lewis lung tumor; type: ADME, organism-based; settings: in vivo; method in brief: as §2
[9] = Total urine activity excreted at 2 hr was estimated from the measurement of loss of tissue activity; type: ADME, tissue-based
Mus musculus [10] = test: Tissue distribution in BDF1 female mice bearing an implanted lewis lung tumor after intravenous injection in skin at 0.25 h.; type: ADME, organism-based, Skin of body; settings: in vivo; method in brief: as §1
Mus musculus [11] = test: Radioactive constituent in urine at 4 hr time interval after intravenous injection into BDF1 female mice bearing lewis lung tumor; type: ADME, organism-based; settings: in vivo; method in brief: as §2
Mus musculus [12] = test: Radioactive constituent of uracil in urine at 2 hr time interval after intravenous injection into BDF1 female mice bearing lewis lung tumor; type: ADME, organism-based; settings: in vivo; method in brief: as §2
Mus musculus [13] = test: Radioactive constituent of other in urine at 4 hr time interval after intravenous injection into BDF1 female mice bearing lewis lung tumor; type: ADME, organism-based; settings: in vivo; method in brief: as §2
Mus musculus [14] = test: Radioactive constituent of other in urine at 0.5 hr time interval after intravenous injection into BDF1 female mice bearing lewis lung tumor; type: ADME, organism-based; settings: in vivo; method in brief: as §2
Mus musculus [15] = test: Tissue distribution in BDF1 female mice bearing an implanted lewis lung tumor after intravenous injection in spleen at 0.25 h.; type: ADME, organism-based; settings: in vivo; method in brief: as §1
Mus musculus [16] = test: Radioactive constituent of 5-fluorouracil in urine at 0.5 hr time interval after intravenous injection into BDF1 female mice bearing lewis lung tumor; type: ADME, organism-based; settings: in vivo; method in brief: as §2
Mus musculus [17] = test: Radioactive constituent in urine at 2 hr time interval after intravenous injection into BDF1 female mice bearing lewis lung tumor; type: ADME, organism-based; settings: in vivo; method in brief: as §2
Mus musculus [18] = test: Radioactive constituent in urine at 8 hr time interval after intravenous injection into BDF1 female mice bearing lewis lung tumor; type: ADME, organism-based; settings: in vivo; method in brief: as §2
Mus musculus [19] = test: Tissue distribution in BDF1 female mice bearing an implanted lewis lung tumor after intravenous injection in muscle at 0.25 h.; type: ADME, organism-based; settings: in vivo; method in brief: as §1
Mus musculus [20] = test: Radioactive constituent of uracil in urine at 8 hr time interval after intravenous injection into BDF1 female mice bearing lewis lung tumor; type: ADME, organism-based; settings: in vivo; method in brief: as §2
Mus musculus [21] = test: Tissue distribution in BDF1 female mice bearing an implanted lewis lung tumor after intravenous injection in stomach at 0.25 h.; type: ADME, organism-based; settings: in vivo; method in brief: as §1
[22] = Total urine activity excreted at 4 hr was estimated from the measurement of loss of tissue activity; type: ADME, tissue-based
Mus musculus [23] = test: Radioactive constituent of 5-fluorouracil in urine at 8 hr time interval after intravenous injection into BDF1 female mice bearing lewis lung tumor; type: ADME, organism-based; settings: in vivo; method in brief: as §2
Mus musculus [24] = test: Tissue distribution in BDF1 female mice bearing an implanted lewis lung tumor after intravenous injection in muscle at 0.25 h; type: ADME, organism-based; settings: in vivo; method in brief: as §1
Mus musculus [25] = test: Tissue distribution in BDF1 female mice bearing an implanted lewis lung tumor after intravenous injection in skin at 2 h.; type: ADME, organism-based, Skin of body; settings: in vivo; method in brief: as §1
Mus musculus [26] = test: Tissue distribution in BDF1 female mice bearing an implanted lewis lung tumor after intravenous injection in kidney at 0.25 h; type: ADME, organism-based; settings: in vivo; method in brief: as §3
Mus musculus [27] = test: Tissue distribution in BDF1 female mice bearing an implanted lewis lung tumor after intravenous injection in skin at 0.25 h; type: ADME, organism-based, Skin of body; settings: in vivo; method in brief: as §1
Mus musculus [28] = test: Tissue distribution in BDF1 female mice bearing an implanted lewis lung tumor after intravenous injection in spleen at 0.25 h; type: ADME, organism-based; settings: in vivo; method in brief: as §1
Mus musculus [29] = test: Tissue distribution in BDF1 female mice bearing an implanted lewis lung tumor after intravenous injection in stomach at 0.25 h; type: ADME, organism-based; settings: in vivo; method in brief: as §1

Tissue distribution (Mus musculus [1]): 0.96
Tissue distribution (Mus musculus [2]): 2.24
Tissue distribution (Mus musculus [3]): 0.06
Total radioactivity (Mus musculus [4]): 38.6%
Tissue distribution (Mus musculus [5]): 47.4
Tissue distribution (Mus musculus [6]): 1.69
Total radioactivity (Mus musculus [7]): 7.3%
Total radioactivity (Mus musculus [8]): 90.7%
Total urine activity [9]: 30%
Tissue distribution (Mus musculus [10]): 3.3
Total radioactivity (Mus musculus [11]): 63.4%
Total radioactivity (Mus musculus [12]): 3.3%
Total radioactivity (Mus musculus [13]): 23%
Total radioactivity (Mus musculus [14]): 5%
Tissue distribution (Mus musculus [15]): 8.72
Total radioactivity (Mus musculus [16]): 2.1%
Total radioactivity (Mus musculus [17]): 88.5%
Total radioactivity (Mus musculus [18]): 52.4%
Tissue distribution (Mus musculus [19]): 2.48
Total radioactivity (Mus musculus [20]): 4.5%
Tissue distribution (Mus musculus [21]): 2.18
Total urine activity [22]: 0.8%
Total radioactivity (Mus musculus [23]): 4.5%
SMILES: O=c1[nH]c(=O)n([C@H]2O[C@@H](CO)[C@H](O)[C@H]2F)cc1F

Tissue distribution (Mus musculus [24]): 1.48
Tissue distribution (Mus musculus [25]): 0.13
Tissue distribution (Mus musculus [26]): 36.2
Tissue distribution (Mus musculus [27]): 2.24
Tissue distribution (Mus musculus [28]): 2.12
Tissue distribution (Mus musculus [29]): 1.41
SMILES: O=c1[nH]c(=O)n([C@H]2O[C@@H](CO)[C@H](O)[C@H]2F)cc1Cl
